Hits are enriched below; roughly 1.8% of the tested compounds scored in any of these assays.
M4 PAM: CHRM4 positive allosteric modulation | 360,000 compounds, 0.4% hits | activation, % at 3 µM | CHO-K1 hM4/Gqi5, Fluo-8 calcium fluorescence, ACh EC20; 0% = ACh EC20, 100% = maximal ACh | P08173;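 active means activation above its plate's cutoff, the mean activation of sample wells plus 3 SD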
M5 antag: CHRM5 antagonism in calcium assay | P08912 | CHO-hM5 cells, Fluo-8 calcium fluorescence, ACh EC80 | inhibition, % at 3 µM | 360,000 compounds, 0.59% hits;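 active means inhibition above a per-plate cutoff, the mean of that plate's test compounds plus 3 SD, cut at about 27% in these data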;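 further: 0% = acetylcholine EC80 with DMSO and 100% = DMSO without agonist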
Target sequence (P08912 whole entry, looked up): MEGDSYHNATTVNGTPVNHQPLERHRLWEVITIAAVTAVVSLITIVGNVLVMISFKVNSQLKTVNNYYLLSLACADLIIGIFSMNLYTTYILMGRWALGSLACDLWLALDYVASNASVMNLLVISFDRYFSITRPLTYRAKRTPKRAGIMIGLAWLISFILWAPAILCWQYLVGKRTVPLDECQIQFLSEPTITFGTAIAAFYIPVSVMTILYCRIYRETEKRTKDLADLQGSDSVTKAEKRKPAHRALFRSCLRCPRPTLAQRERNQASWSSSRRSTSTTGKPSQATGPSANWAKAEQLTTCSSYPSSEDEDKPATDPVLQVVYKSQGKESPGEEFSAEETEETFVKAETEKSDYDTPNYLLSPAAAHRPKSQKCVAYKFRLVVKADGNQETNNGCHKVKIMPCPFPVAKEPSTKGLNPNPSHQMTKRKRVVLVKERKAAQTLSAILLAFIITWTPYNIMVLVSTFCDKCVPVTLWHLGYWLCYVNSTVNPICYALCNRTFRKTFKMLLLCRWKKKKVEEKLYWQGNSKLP
CHRM4 antagonist: blocks acetylcholine activation of human M4 receptor; P08173; CHO-hM4 cells, ACh EC80, Fluo-8 calcium fluorescence; 360,000 compounds, 0.73% hits; inhibition, % at 3 µM;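 active means inhibition above its plate's cutoff, the mean inhibition of sample wells plus 3 SD, cut at about 27% in these data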;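 further: 0% = acetylcholine EC80 with DMSO and 100% = DMSO without agonist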
CHRM5 PAM: positive allosteric modulators of human muscarinic M5 receptor; P08912; CHO-K1 hM5, Fluo-8 calcium, ACh EC20 PAM; 0% = ACh EC20, 100% = ACh EC100; activation, % at 3 µM; 360,000 compounds, 0.3% hits; AID 624038;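 active means activation above the run cutoff, the mean activation of all test compounds plus 3 SD, cut at about 18% in these data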
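System: CHO-K1 cell line with stable human muscarinic M5 receptor expression | Also added: EC20 acetylcholine as agonist stimulus | Compound: One concentration, 3 µM final (nominal) | Timing: Fluo-8 loading 80 min at 37 °C plus 30 min room temperature | Measured by: Fluo-8 calcium dye fluorescence, kinetic read | Read-out basis: % activation, ACh-normalized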
CHRM5 agonist: agonists of human muscarinic M5 receptor (CHRM5); P08912; CHO-K1 hM5 cells, Fluo-8 calcium fluorescence; 0% DMSO wells, 100% maximal acetylcholine response; activation, % at 3 µM; 360,000 compounds, 0.19% hits;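 active means activation above the run's mean over test compounds plus 3 SD, cut at about 23% in these data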;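 further: signal is peak over basal fluorescence ratio across the kinetic read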
M4 ag: CHRM4 agonism in calcium assay; CHO-K1 hM4/Gqi5, Fluo-8 calcium fluorescence; vehicle 0%, full acetylcholine response 100%; activation, % at 3 µM; 360,000 compounds, 0.14% hits; AID 624127;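 active means activation above the run mean over all test wells plus 3 SD, cut at about 32% in these data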;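 further: peak over basal fluorescence ratio per well then scaled between controls; 0% = DMSO wells and 100% = acetylcholine at EC100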
* hit, by the source's call.

For CCCn1c(C(=O)OC)cc2c1ccn2-c1ccc(F)cc1 the results were M4 PAM 6.6, M5 antag -11.3, CHRM4 antagonist -18.5, CHRM5 PAM 18.8*, CHRM5 agonist 10.5 and M4 ag -0.8.
For CC(C)NS(=O)(=O)c1ccc(NC(=O)C(C)OC(=O)C2CCC2)cc1 (centres undefined) the results were M4 PAM -2.6, M5 antag 14.1, CHRM4 antagonist 0.5, CHRM5 PAM -9.3, CHRM5 agonist 4.6 and M4 ag 3.1.
For CN(Cc1ccccc1)c1ccc(C(CC(N)=O)NC(=O)c2ccccc2)cc1[N+](=O)[O-] (centres undefined) the results were M4 PAM 7.5, M5 antag 1.6, CHRM4 antagonist -1.5, CHRM5 PAM 6.9, CHRM5 agonist 4.8 and M4 ag 4.6.
Screening FC(F)Oc1ccc(NC(=S)NCc2ccccc2)cc1Cl returned M4 PAM -18.7, M5 antag 32.7*, CHRM4 antagonist 11.7, CHRM5 PAM -16.3, CHRM5 agonist 3.7 and M4 ag 12.9.
CN(Cc1ccccc1)C(=O)c1cccc(NC(=O)Cc2ccc(NC(=O)C3CCCN(C(=O)C4CCCC4)C3)cc2)c1 (centres undefined) was read as M4 PAM -2.7, M5 antag 0.0, CHRM4 antagonist 1.8, CHRM5 PAM -3.8, CHRM5 agonist -2.6 and M4 ag 0.0.
Screening NS(=O)(=O)c1cccc(NC(=O)c2cccs2)c1 returned M4 PAM 2.0, M5 antag -4.1, CHRM4 antagonist -8.9, CHRM5 PAM 4.7, CHRM5 agonist -2.5 and M4 ag 0.2.
`CCOC(=O)c1ccc(N2CCN(c3ccccc3F)CC2)c(NC(=O)Nc2cccc(OC)c2)c1` gave M4 PAM 4.2, M5 antag 45.4*, CHRM4 antagonist 2.6, CHRM5 PAM -19.6, CHRM5 agonist -1.4 and M4 ag 2.7.
`CCOc1ccc(S(=O)(=O)N2CCC(C(=O)N3CCCCCC3)CC2)cc1C` gave M4 PAM 2.7, M5 antag -15.3, CHRM4 antagonist -8.5, CHRM5 PAM 50.1*, CHRM5 agonist 14.9 and M4 ag 3.6.
Screening O=C(Nc1nc2ccc(F)cc2s1)C1CCN(S(=O)(=O)c2cc([N+](=O)[O-])ccc2Cl)CC1 returned M4 PAM -5.5, M5 antag 43.5*, CHRM4 antagonist 27.4*, CHRM5 PAM -17.6, CHRM5 agonist -1.6 and M4 ag 9.7.
CCC(c1nnnn1Cc1ccc(F)cc1)N1CCN(C)CC1 (centres undefined) was read as M4 PAM 24.3*, M5 antag 1.7, CHRM4 antagonist -16.1, CHRM5 PAM 8.7, CHRM5 agonist -13.6 and M4 ag 1.6.
Screening Cc1nc2ccn(Cc3ccccc3)c(=O)c2cc1C(=O)N1CCN(c2ccccc2)CC1 returned M4 PAM 13.9*, M5 antag 6.3, CHRM4 antagonist -5.5, CHRM5 PAM 1.6, CHRM5 agonist -4.1 and M4 ag 0.9.
CCC1CCC/C1=N\NC(=O)c1ccoc1C (centres undefined) was read as M4 PAM 2.6, M5 antag 8.1, CHRM4 antagonist -3.4, CHRM5 PAM -2.5, CHRM5 agonist -3.8 and M4 ag 0.6.
Screening COc1ccc(-n2ccnc2CN2CCN(C3CCCC3)C(CCO)C2)cc1 (centres undefined) returned M4 PAM -4.8, M5 antag 1.5, CHRM4 antagonist -0.3, CHRM5 PAM 0.3, CHRM5 agonist -0.9 and M4 ag 0.4.
For COc1cc(-c2nc3ccccn3c2/N=C/c2ccccc2)ccc1O the results were M4 PAM -1.7, M5 antag 2.7, CHRM4 antagonist 6.8, CHRM5 PAM -12.2, CHRM5 agonist 51.2* and M4 ag 0.5.
CC(=O)OCc1c(C(F)(F)F)nn(C)c1SCc1ccc(Cl)cc1 was read as M4 PAM -23.9, M5 antag 9.9, CHRM4 antagonist 56.0*, CHRM5 PAM -21.0, CHRM5 agonist -7.5 and M4 ag -3.1.

Bioassay records as filed in PubChem.
